Shown are actives, neighbours in structure and some others; about 2.3% of the full set was active somewhere.
TRPC6 inhibitor = inhibitors of mouse TRPC6 channel; Q61143; B-score at 10 µM; 310,000 compounds, 1.1% hits; HEK293-TRPC6, membrane potential dye, ACh-evoked depolarization; active compounds read low;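 active means B-score under library mean minus 3 SD, initial fluorescence not abnormally high, positive integrated signal ratio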;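 further: B-score derived from integrated fluorescence ratio over the kinetic read; more negative B-score means stronger inhibition of depolarization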
Target sequence (Q61143 whole entry, looked up): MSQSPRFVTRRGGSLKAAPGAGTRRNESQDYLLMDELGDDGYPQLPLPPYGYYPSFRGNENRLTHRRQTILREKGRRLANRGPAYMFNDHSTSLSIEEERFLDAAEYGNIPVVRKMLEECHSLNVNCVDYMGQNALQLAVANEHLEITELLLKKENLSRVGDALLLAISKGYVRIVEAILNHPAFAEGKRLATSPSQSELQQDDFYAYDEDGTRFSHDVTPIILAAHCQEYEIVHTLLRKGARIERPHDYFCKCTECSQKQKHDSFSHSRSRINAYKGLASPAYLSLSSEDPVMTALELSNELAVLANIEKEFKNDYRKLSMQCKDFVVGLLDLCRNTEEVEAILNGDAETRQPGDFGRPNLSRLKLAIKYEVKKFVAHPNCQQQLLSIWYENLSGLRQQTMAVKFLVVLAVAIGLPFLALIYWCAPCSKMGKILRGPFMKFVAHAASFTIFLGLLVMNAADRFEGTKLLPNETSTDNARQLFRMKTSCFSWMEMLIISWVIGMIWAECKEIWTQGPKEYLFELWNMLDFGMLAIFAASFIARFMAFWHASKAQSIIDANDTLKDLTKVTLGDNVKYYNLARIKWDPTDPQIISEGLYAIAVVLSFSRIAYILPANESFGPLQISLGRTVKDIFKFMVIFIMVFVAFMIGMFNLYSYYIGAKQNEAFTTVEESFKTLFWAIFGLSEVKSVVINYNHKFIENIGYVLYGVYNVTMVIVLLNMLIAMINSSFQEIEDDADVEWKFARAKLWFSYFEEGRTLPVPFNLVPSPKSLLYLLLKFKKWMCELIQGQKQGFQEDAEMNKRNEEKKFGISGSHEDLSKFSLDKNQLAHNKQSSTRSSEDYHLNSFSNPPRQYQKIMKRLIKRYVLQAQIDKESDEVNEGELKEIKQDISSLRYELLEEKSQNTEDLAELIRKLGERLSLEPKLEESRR
TRPC4 PAM = TRPC4 (mouse) allosteric potentiation; Q9QUQ5; HEK293 TRPC4beta/mu-opioid, DAMGO EC20, Fluo-4 Ca2+ flux; active compounds read high; B-score at 10 µM; 310,000 compounds, 0.42% hits; AID 2227;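 active means B-score of calcium response area above 5 SD of library B-scores, with initial fluorescence ratio within 5 SD of library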
TRPC4 act = opens the mouse TRPC4 cation channel; Q9QUQ5; HEK293 TRPC4beta/mu-opioid, Fluo4 calcium fluorescence; active compounds read high; B-score at 10 µM; 310,000 compounds, 0.49% hits;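 active means B-score above 5 SD of library B-scores, and initial fluorescence ratio not above library mean plus 5 SD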;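 further: positive B-score marks a calcium rise read as TRPC4 activation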
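Assay system: HEK293 stable line with TRPC4beta plus mu-opioid receptor; schedule: 45 min room-temperature Fluo4 loading, 110 s read; technique: kinetic Fluo4 calcium fluorescence; evaluation: integrated baseline-normalised fluorescence ratio, converted to per-well B score; controls: buffer (low) and maximal DAMGO (high)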
TRPC4 inh = TRPC4 (mouse) channel inhibition; B-score at 10 µM; HEK293 TRPC4beta/mu-opioid, DAMGO-evoked Fluo4 calcium flux; active compounds read low; AID 2247; 300,000 compounds, 0.39% hits; Q9QUQ5;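 active means B-score over 3 SD under the library average, no early fluorescence shift, positive overall ratio signal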
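Assay system: HEK293 cells with stable TRPC4beta plus mu-opioid receptor expression. Dosing: single dose. Measured by: Fluo4 Ca2+ flux fluorescence. Also added: DAMGO in two steps, submaximal then maximal. Read-out: B score from integrated Fluo4 fluorescence ratio.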
TRPC6 activator = activators of mouse TRPC6 channel; 310,000 compounds, 0.13% hits; AID 2550; B-score at 10 µM; Q61143; HEK293-TRPC6 membrane potential dye fluorescence; active compounds read high;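 active means B-score of the integrated fluorescence ratio above library mean plus 3 SD, and starting fluorescence ratio within library mean plus 5 SD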;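 further: higher score means more depolarization so channel activation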
Large screens that a line does not name were inactive; ! = not confirmed by another sample.

CCN(CC)C(=O)c1ccc(NC(=O)c2cccc(C(F)(F)F)c2)cc1	none
CCN1CCN(S(=O)(=O)c2ccc(Cl)c(C(=O)Nc3ccc(C(=O)N(CC)CC)cc3)c2)CC1	TRPC4 act 48
COC(=O)C(O)(c1ccc(NC(=S)NC(=O)c2ccc(Cl)cc2Cl)cc1)C(F)(F)F (stereo not given)	none
COc1ccc(N2C(=O)/C(=C/C=C/c3ccccc3[N+](=O)[O-])C(=O)NC2=S)cc1	none
COc1cc(C(=O)OC2C[C@H]3CC[C@@H](C2)N3C)ccc1O (stereo not given in full)	none
Oc1ccc2c3c1O[C@H]1c4oc5ccccc5c4C[C@@]4(O)[C@@H](C2)N(CC2CC2)CC[C@]314	TRPC4 inh -6
COc1cccc(CCNCc2ccc(SC)cc2)c1	none
Oc1ccccc1-[n+]1c(-c2ccccc2)cc(-c2ccccc2)cc1-c1ccccc1	none
COc1ccc(S(=O)(=O)NC(CC(=O)N2CCC3(CC2)OCCO3)C(C)C)cc1 (stereo not given)	none
c1ccc(NC2=NCCCS2)cc1	none
O=C(Cc1ccccc1)N1CCN(Cc2cccc(Br)c2)CC1	TRPC4 inh -5
NC(N)=N/N=C/c1cn(-c2ccccc2)nc1-c1cccs1	TRPC4 act 97
CCOC(=O)c1c(C)[nH]c(C)c1C(=O)C(Cc1ccccc1)N(C)C (stereo not given)	none
COc1cc(C(=S)N2CCOCC2)cc(OC)c1OC(=O)Cc1ccccc1	none
CCOC(=O)C1(CCc2ccccc2)CCN(Cc2cccc3cnccc23)CC1	none
O=S(=O)(c1ccc(Cl)cc1)N1CCCCC1c1cccnc1 (stereo not given)	none
O=[N+]([O-])c1ccc(N2CCNCC2)cc1Sc1ccccn1	none
CCOc1ccc(C(C)=O)cc1Cn1ccsc1=N	TRPC4 inh -5
O=C(CN1CCCC1)Nc1ccc(Cl)cc1C(=O)c1ccccc1	TRPC4 inh -6
CCN1CCN(C(=O)Cc2ccccc2OC)CC1	TRPC4 act 79
Cc1ccsc1C(=O)C1CCCN(Cc2cn(C)nc2C)C1 (stereo not given)	none
CNc1ccc2oc(C[C@H]3O[C@@]4(CC[C@H]3C)O[C@H]([C@H](C)C(=O)c3ccc[nH]3)[C@H](C)C[C@H]4C)nc2c1C(=O)O	TRPC4 act 148
CCN(CC)P(=O)(Oc1ccccc1)Oc1ccccc1	none
CN1CCN(c2ccc(S(C)(=O)=O)cc2[N+](=O)[O-])CC1	none
O=C(Cc1ccccc1)N1CCN(CCCc2ccccc2)CC1	none
Cc1nc2cc([N+](=O)[O-])ccc2c(=O)n1-c1cccc(Br)c1	none
COc1ccc(C(=O)C2CCCN(C3CSCCSC3)C2)c(C)c1 (stereo not given)	TRPC4 act 59
Nc1cccc(N=Cc2c(O)n(Cc3ccc(F)cc3)c(=O)[nH]c2=O)c1	none
Clc1ccc(C2NCCc3[nH]cnc32)cc1 (stereo not given)	none
CCOP(=S)(OCC)SCC(=O)NC(C(=O)O)C(C)C (stereo not given)	none
O=C1/C(=C/c2cc3c(cc2Cl)OCO3)N2CCC1CC2	none
CC(CN(C)C1CCN(C)CC1)c1ccccc1 (stereo not given)	none
CCN1CCN(c2ccc([N+](=O)[O-])cc2C=C2C(=O)NC(=O)NC2=O)CC1	TRPC4 PAM 15
Clc1cccc(N2CCNCC2)n1	none
Nc1ccccc1-[n+]1c(-c2ccccc2)cc(-c2ccccc2)cc1-c1ccccc1	TRPC4 PAM 25
Cc1c(N)c(C)c([N+](=O)[O-])c(C)c1[N+](=O)[O-]	TRPC4 inh -6
O=P1(Nc2ccc(F)cc2)COc2ccccc2OC1	none
CCOC(=O)C1(CCOc2ccccc2)CCN(Cc2ccccc2OC)CC1	none
CN1CCN(C(=O)OC2c3nccnc3C(=O)N2c2ccc(Cl)cn2)CC1 (stereo not given)	none
O=C(COc1ccc(Cl)cc1)N(c1ccc(Cl)cc1)C1CN2CCC1CC2 (stereo not given)	none
CNC(=O)N(C)c1ccc(C(O)(C(=O)OC)C(F)(F)F)cc1 (stereo not given)	none
COc1ccc(OC)c(NP(=O)(Oc2ccccc2)Oc2ccccc2)c1	TRPC4 PAM 10
O=C(Cc1ccc(Br)cc1)N1CCN(Cc2ccccc2)CC1	none
CCC(=NC1CCN(Cc2ccccc2)CC1)c1c(O)[nH]c(=O)[nH]c1=O	TRPC4 PAM 10
CCCN(CCC)C1Cc2cc(OC)c(OC)cc2C1	none
CC[C@@H](CO)NC(=O)[C@@H]1C=C2c3cccc4c3c(cn4C)C[C@H]2N(C)C1	TRPC4 act 154!
Cc1cccc(OP(=O)(Nc2cccnc2)Oc2cccc(C)c2)c1	TRPC4 PAM 11
CN1CCN(c2c(F)cc([N+](=O)[O-])c(N)c2Br)CC1	none
Cc1ccc(-c2cc(-c3ccccc3)cc(-c3ccccc3)[n+]2-c2ccc(C(=O)O)cc2)cc1	none
C=CCn1c(O)c(C=NCCN2CCOCC2)c(=O)[nH]c1=S	TRPC4 PAM 10
Cc1nn(Cc2ccc(Cl)cc2Cl)c(Cl)c1C(=O)NC1CCCc2ccccc21 (stereo not given)	none
Cc1c(P(=S)(c2ccccc2)c2ccccc2)[n+]2ccccc2n1C	none
NC1=Nc2ccccc2Oc2ccccc21	none
CC1CC(C)CN(CC(=O)c2ccc(OC(F)F)cc2)C1 (stereo not given)	TRPC4 act 52
CNC(C)Cc1ccccc1Sc1ccc(O)cc1 (stereo not given)	TRPC4 inh -6
O=C1c2ccccc2C2(c3ccc(Cl)cc3)NCCN12 (stereo not given)	none
CCN1CCN(c2cc(N3CCCC3)c([N+](=O)[O-])cc2F)CC1	TRPC4 PAM 17
Cc1ccc2c(c1)C1CN(C)CCC1N2C(=O)CCCN1C(=O)c2cccc3cccc(c23)C1=O (stereo not given)	none
CN(C)C(Cc1ccccc1)C(=O)c1c[nH]c2ccccc12 (stereo not given)	none
CC1(C)CSC(=NCc2ccccc2)N1	TRPC4 act 68
CN(C)C1(CNC(=O)Nc2ccc(Cl)c(Cl)c2)CCCCC1	TRPC4 act 91
COc1ccc(OC)c(CC(=O)N(C)C2CCCN(Cc3ccccc3F)C2)c1 (stereo not given)	none
OCC#CC[N+]1(CC#Cc2ccccc2)CCOCC1	none
CCNC(=O)[C@H]1O[C@@H](n2cnc3c(N)ncnc32)[C@H](O)[C@@H]1O	TRPC4 act 49
Cc1ccccc1-n1c(C)cc(/C=C2/C(=O)NC(=O)N(Cc3ccco3)C2=O)c1C	TRPC4 inh -6
COc1ccc(NP(=O)(Nc2ccc(OC)cc2)Oc2ccccc2)cc1	TRPC4 PAM 12
Cc1cc(N2CCNCC2)nc2ccccc12	TRPC4 PAM 13
Clc1ccc(C[n+]2c(-c3ccccc3)cc(-c3ccccc3)cc2-c2ccccc2)cc1	TRPC6 inhibitor -5.19
COc1ccc(O)c(CN2CCCC(C(=O)c3ccccc3SC)C2)c1 (stereo not given)	TRPC4 inh -6
COc1ccc2nc3oc(C(=O)N4CCC5(CC4)OCCO5)cc3cc2c1	none
Clc1ccccc1CN1CCNCC1	none
